Sampled rows, rich in hits. Any-hit rate of the full collection: about 3.1%.
core dimer inh – inhibitors of HCV core protein dimerization, primary screen, biochemical, TR-FRET, high-throughput | inhibition, % at 5 µM | 300,000 compounds, 0.33% hits | TR-FRET GST/Flag-core106 dimerization, 1536-well;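 active = inhibition above the mean of all tested compounds plus 3 SD, set per screening campaign, cut at about 45% in these data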
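Material: Tagged HCV core106 pair (GST and Flag) | Amount: GST-core106 13.5 nM, Flag-core106 17 nM | Medium: KF-containing HEPES buffer, pH 7.45, DTT, CHAPS, BSA | Reagent: Eu donor and XL665 acceptor anti-tag antibodies | Schedule: 4 h at 22.5 °C | Technique: Time-resolved FRET, ex 340 nm, em 617 and 671 nm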
Myeloid diff 2 – induction of myeloid progenitor differentiation, primary screen, cell-based, flow cytometry, MLPCN library. calls only at 10 µM. 360,000 compounds, 1% hits. AID 624256, 2012. ER-HoxA9 myeloid progenitors, lysozyme-GFP differentiation;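 active = normalized GFP-positive differentiation at or above the plate's own cutoff, the solvent-only control mean plus 3 SD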;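 also: cells exposed to compound for four days before flow analysis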
Fh CTSL1 inh – Fasciola hepatica cathepsin L1 inhibitors, primary screen, counter-screen for PFM18AAP inhibitor project, biochemical, QFRET, fluorogenic peptide substrate; recombinant F. hepatica cathepsin L1, Z-Leu-Arg-MCA fluorescence; inhibition, % at 5.96 µM; 300,000 compounds, 0.49% hits; AID 1906, 2009;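 active = inhibition above the mean of all tested compounds plus 3 SD, set per screening campaign, cut at about 17% in these data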;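 also: 0% = plate median of test compound wells and 100% = 1 µM Z-Phe-Ala-diazomethylketone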
PP1 inh – PP1-alpha phosphatase inhibitors, primary screen, counter-screen for PP5 inhibitor project, biochemical, fluorescence, OMFP substrate, single point | purified PP1alpha | 320,000 compounds, 0.9% hits | inhibition, % at 6.7 µM | AID 2235, 2010;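 active = inhibition above the mean inhibition of all tested compounds plus 3 SD, computed separately for each screening campaign, cut at about 15% in these data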
Target sequence (P62136 whole entry, looked up): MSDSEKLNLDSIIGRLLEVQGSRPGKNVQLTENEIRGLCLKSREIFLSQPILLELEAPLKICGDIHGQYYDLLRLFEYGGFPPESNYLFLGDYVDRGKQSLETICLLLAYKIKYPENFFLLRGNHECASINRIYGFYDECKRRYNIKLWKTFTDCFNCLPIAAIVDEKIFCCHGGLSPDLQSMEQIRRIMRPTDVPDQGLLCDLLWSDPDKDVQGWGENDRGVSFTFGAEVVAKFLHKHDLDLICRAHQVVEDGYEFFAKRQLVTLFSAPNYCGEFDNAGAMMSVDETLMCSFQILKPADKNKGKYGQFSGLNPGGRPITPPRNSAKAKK
PP5 inh – PP5 phosphatase inhibitors, primary screen, biochemical, fluorescence; Serine/threonine-protein phosphatase 5 (Homo sapiens), P53041; purified PP5c, OMFP substrate fluorescence; inhibition, % at 6.7 µM; 320,000 compounds, 0.18% hits; AID 1987, 2009;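 active = inhibition above the campaign's mean inhibition across all tested compounds plus 3 SD, cut at about 9.5% in these data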;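 also: 0% = DMSO only and 100% = 100 µM cantharidin control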
NadD block – inhibitors of S. aureus NadD, primary screen, biochemical, colorimetric, uHTS; Nicotinate-nucleotide adenylyltransferase NadD (Staphylococcus aureus N315); purified NadD enzyme, colorimetric absorbance read-out; inhibition, % at 20 µM; 360,000 compounds, 0.78% hits; AID 602399, 2012; in the data active = inhibition above about 26%
The depositor's hits bear a star.

COc1cc(CN(CC2CCCO2)C(=O)c2cccs2)cc(OC)c1OC (centres undefined) was read as core dimer inh -3, Myeloid diff 2 inactive, Fh CTSL1 inh 18*, PP1 inh -4, PP5 inh 3 and NadD block 1.
Screening CCOc1cc(/C=C2\C(=N)N3N=C(C)SC3=NC2=O)ccc1OCCOc1cccc(OC)c1 returned core dimer inh 18, Myeloid diff 2 inactive, Fh CTSL1 inh 1, PP1 inh 13, PP5 inh 4 and NadD block 45*.
Screening N#C/C(=C(/O)CCl)c1nc2c(s1)CCc1ccccc1-2 returned core dimer inh 10, Myeloid diff 2 active, Fh CTSL1 inh -2, PP1 inh -1, PP5 inh -1 and NadD block -4.
Screening C/C(=N\Nc1nccnc1Cl)c1ccc(O)c(C)c1 returned core dimer inh -1, Myeloid diff 2 inactive, Fh CTSL1 inh -2, PP1 inh 1, PP5 inh 0 and NadD block 3.
`CC1CCc2c(sc3nc(CN4CCN(S(=O)(=O)c5ccccc5[N+](=O)[O-])CC4)[nH]c(=O)c23)C1` (centres undefined) gave core dimer inh 11, Myeloid diff 2 inactive, Fh CTSL1 inh -4, PP1 inh 16*, PP5 inh 6 and NadD block 15.
CCN(CC)CCNc1ccc(CO)c2oc3ccccc3c(=O)c12 was read as Myeloid diff 2 active and NadD block -2.
Screening CN=C1c2cc3cc(OC)ccc3n2CCN1C returned core dimer inh -5, Myeloid diff 2 active, Fh CTSL1 inh -2, PP1 inh -2, PP5 inh 2 and NadD block -3.
For CN(C)c1ccc(NC(=O)CN2CCc3ccccc3C2)cc1 the results were core dimer inh 3, Myeloid diff 2 inactive, Fh CTSL1 inh -1, PP1 inh 2, PP5 inh 3 and NadD block 5.
Screening CC(=O)c1ccc(OCCCCOc2ccc(C(C)=O)cc2)cc1 returned core dimer inh -1, Myeloid diff 2 inactive, Fh CTSL1 inh -4, PP1 inh -13, PP5 inh 2 and NadD block -3.
Screening CNc1nc(NCc2ccccc2)c2ccccc2n1 returned core dimer inh 8, Fh CTSL1 inh 3, PP1 inh 1, PP5 inh -2 and NadD block -7.
Screening Cc1cc(C)n2nc(C(=O)Nc3ccc4c(c3)OCO4)nc2n1 returned core dimer inh 47*, Myeloid diff 2 inactive, Fh CTSL1 inh 13, PP1 inh 3, PP5 inh 2 and NadD block 3.
Cc1cccc(C)c1NC(=O)c1ccc(-c2cc(F)ccc2F)o1 was read as Myeloid diff 2 inactive and NadD block -5.
`CCC(=O)Oc1oc(-c2ccccc2)nc1C=Nc1ccc(C)cc1` gave core dimer inh 4, Myeloid diff 2 inactive, Fh CTSL1 inh 26*, PP1 inh -5, PP5 inh 2 and NadD block -7.
CS(=O)(=O)c1ccc2nc(NC(=O)CCC(=O)c3cccs3)sc2c1 was read as core dimer inh 74*, Myeloid diff 2 inactive, Fh CTSL1 inh -9, PP1 inh 11, PP5 inh 4 and NadD block 14.
For Cc1onc(-c2ccccc2)c1C(=O)NC(=S)NNC(=O)c1ccncc1 the results were core dimer inh 1, Myeloid diff 2 inactive, Fh CTSL1 inh -2, PP1 inh -3, PP5 inh 3 and NadD block 4.
For O=C(NCc1cccs1)c1ccc2sc([C@H]3C[C@H](O)[C@@H](CO)O3)nc2c1 the results were Myeloid diff 2 inactive and NadD block -7.
CCCCCn1c(SCc2ccncc2)nc2cc(C(=O)NCc3ccco3)ccc2c1=O was read as core dimer inh 12, Myeloid diff 2 inactive, Fh CTSL1 inh -1, PP1 inh 16*, PP5 inh 3 and NadD block 11.
Screening CN(Cc1ccccc1)C(=O)c1ccc(NC(=O)c2ccccc2)cc1 returned core dimer inh 12, Myeloid diff 2 inactive, Fh CTSL1 inh 2, PP1 inh 1, PP5 inh 1 and NadD block 1.
Screening CC/C(=C(\c1ccc(O)cc1)c1ccc(OCCN(C)C)cc1)c1ccccc1 returned core dimer inh -7, Myeloid diff 2 inactive, Fh CTSL1 inh 1, PP1 inh -2, PP5 inh 5 and NadD block 1.
COc1cccc(N2CCN(C(C)C(=O)NC34CC5CC(CC(C5)C3)C4)CC2)c1 (centres undefined) was read as core dimer inh 3, Myeloid diff 2 active, Fh CTSL1 inh 0, PP1 inh 6, PP5 inh 1 and NadD block -8.
`CC1=CC(=O)[C@H]2C(C)(C)CCC[C@]2(C)[C@@]1(O)CO` gave core dimer inh 0, Myeloid diff 2 inactive, Fh CTSL1 inh 49*, PP1 inh -3, PP5 inh 1 and NadD block 6.
For O=C(O)C1CCCN1C(=O)c1cccs1 (centres undefined) the results were core dimer inh -4, Myeloid diff 2 inactive, Fh CTSL1 inh -2, PP1 inh 4, PP5 inh 2 and NadD block -1.
For O=C(Nc1ccccc1NC(=O)NC1CCCCC1)NC1CCCCC1 the results were core dimer inh 2, Myeloid diff 2 inactive, Fh CTSL1 inh -2, PP1 inh -4, PP5 inh 1 and NadD block -3.
For COc1ccc(S(=O)(=O)N2CCCCCC2)cc1NC(=O)CN(C)Cc1ccc2c(c1)OCO2 the results were Myeloid diff 2 active, PP1 inh 5, PP5 inh 5 and NadD block -2.
For CC[C@]12c3[nH]c4cc(-c5ccco5)ccc4c3CCN1C(=O)[C@@H](CC(=O)NCCCn1ccnc1)C[C@@H]2C(=O)N1CCN(C(=O)c2ccco2)CC1 the results were Myeloid diff 2 inactive and NadD block 13.
For CC(C)(C)C(=O)Nc1ccc(N2CCN(C(=O)c3cccs3)CC2)cc1 the results were Myeloid diff 2 active and NadD block 0.
CC1CCN(C(=O)c2ccc(CNc3c(N4CCCC4)c(=O)c3=O)cc2)CC1 was read as core dimer inh -3, Myeloid diff 2 inactive, Fh CTSL1 inh 18*, PP1 inh 0, PP5 inh 0 and NadD block 3.
For CN(C)CCNC(=O)c1ccc2c(=O)n(Cc3ccc(Cl)cc3)c(=S)[nH]c2c1 the results were core dimer inh -4, Myeloid diff 2 active, Fh CTSL1 inh -8, PP1 inh 4, PP5 inh 1 and NadD block -6.

Compound activity: PubChem BioAssay, several laboratories
